# From PubChem BioAssay AID504382 (The Scripps Research Institute Molecular Screening Center, 2011)
# Out of some 2,500 compounds screened, about 460 (18%) were called active.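 The calls were made as follows: active = mean activation above a cutoff of low control average plus 3 SD from the earlier screen (cut at about 12% in these data); inactive = the rest.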 These entries were drawn from the full list.
# Test: compound fluorescence interference without thin filaments, confirmation, artefact control for cardiac RTF calcium sensitizer project, biochemical (AID 504382)
# Conditions: IANBD fluorescence interference counterscreen, buffer, EC20 Ca2+; at 7.2 µM; hits give high values; scaled: EC20 calcium 0, EC100 calcium 100
# Procedure, shortened: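 Technique: fluorescence, 480/540 nm / Medium: MOPS-based buffer with KCl, MgCl2, EGTA, NTA, DTT, pH 7.2 / Probe or stimulus: calcium at EC20 level, 0.472 mM final / Repeats: triplicate wells per compound / Times: 15 min compound exposure at 25 °C / Measure: compound fluorescence interference relative to control well signal range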
row,Compound,fluorescence artifact activation
1,COc1ccc(OC)c(/C=C/c2nc3ccccc3[nH]c2=O)c1,0.12% (inactive)
2,NC(=O)c1c[nH]c2ccccc12,288% (active)
3,O=C(NCc1ccccc1)c1ccc(N2CCC3(CC2)CC(c2ccccc2)=NO3)c([N+](=O)[O-])c1,-0.07% (inactive)
4,COc1ccccc1N=Cc1c(C)c(C#N)c2[nH]c3ccccc3n2c1=O,-0.03% (inactive)
5,CCOc1cc(C2C3=C(CCCC3=O)N(C)C3=C2C(=O)CCC3)cc(Cl)c1O,-0.02% (inactive)
6,Cc1ccc2nc(/C(C#N)=C/c3ccc(-c4ccccc4C(=O)O)o3)[nH]c2c1,0.32% (inactive)
7,COCCN=c1scc(-c2cc(OC)c(OC)c(OC)c2)n1/N=C/c1c(C)[nH]c2ccccc12,21.1% (active)
8,O=C(COC(=O)c1ccc(S(=O)(=O)N2CCCC2)cc1)NCc1ccco1,0.32% (inactive)
9,CS(=O)(=O)N(CC(=O)N/N=C/c1ccco1)c1ccccc1Br,48.6% (active)
10,Nc1nc(SCC(=O)Nc2ccc(Cl)cc2)[nH]c(=O)c1-c1ccccc1,0.2% (inactive)
11,COC(=O)c1sc(N2C(=O)C(O)=C(C(=O)c3ccc(C)o3)C2c2ccc(F)cc2)nc1C (centres undefined),7.6% (inactive)
12,Cc1ccc(C)c(NC(=O)CCN2CCOCC2)c1,-0.02% (inactive)
13,CC1CN(CCCCOc2ccc3ccccc3c2)CC(C)O1 (centres undefined),0.12% (inactive)
14,CCOC(=O)c1c(-c2ccccc2)csc1NC(=O)/C(C#N)=C/c1ccc(O)c(OC)c1,6.3% (inactive)
15,CC(C)CC[n+]1ccccc1/C=C/c1ccc(N(C)C)cc1,-0.07% (inactive)
16,CC1=C/C(=C\C=C(C#N)C#N)N(C)c2ccccc21,0.3% (inactive)
17,C/C(=N/NC(=O)c1cc(C)[nH]n1)c1ccco1,0.79% (inactive)
18,CSc1nc(C)nc(N/C=C(\C#N)S(=O)(=O)c2ccccc2Cl)n1,0.27% (inactive)
19,NS(=O)(=O)c1ccc(NC(=O)COc2ccc(C(=O)c3ccc(F)cc3)cc2)cc1,545% (active)
20,COCCCN(C(=O)c1cccnc1SC)c1c(N)n(Cc2ccccc2)c(=O)[nH]c1=O,15.1% (active)
21,CCCC1OC23CCCCC2C(C#N)(C#N)C1(C#N)C(=N)O3 (centres undefined),36.8% (active)
22,O=C(NCCN1CCOCC1)c1ccccc1N1C(=O)[C@@H]2Cc3c([nH]c4ccccc34)C(c3ccc(F)cc3)N2C1=O (some centres undefined),0.13% (inactive)
23,COc1ccc(C(=O)c2sc3nc(C)cc(-c4cccs4)c3c2N)cc1,6.39% (inactive)

row,Compound,fluorescence artifact activation
1,C/C(=N/Nc1ccnc2cc(Cl)ccc12)c1ccc(N)cc1,2.55% (inactive)
2,CN1CCS/C1=C\C=C1/SC(=S)N(CC(=O)O)C1=O,-0.02% (inactive)
3,Fc1ccc(C2=CC(c3ccc(Br)o3)n3ncnc3N2)cc1 (centres undefined),0.34% (inactive)
4,O=C(NCc1nnc(SCC(=O)N2CCCCCC2)o1)c1ccco1,8.13% (inactive)
5,Nc1c(S(=O)(=O)c2ccccc2)c2nc3ccccc3nc2n1Cc1ccco1,22.8% (active)
6,COc1ccc(/C=C2/SC(c3ccc(C)cc3)=NC2=O)cc1OC,6.74% (inactive)
7,O=C(CN1C(=O)c2ccccc2C1=O)NCc1ccc(N2CCOCC2)cc1,1.1% (inactive)
8,O=C(CSc1ccc(-c2cccs2)nn1)N1CCCCC1,0.91% (inactive)
9,COc1ccc(CCNC(=O)C2CC(c3c(Cl)cccc3Cl)=NO2)cc1 (centres undefined),-0.04% (inactive)
10,O[C@@H]1CN(C2CCCCC2)CC[C@H]1N1CCN(CCc2ccccc2)CC1,7.79% (inactive)
11,Cc1cc[n+](-c2[nH]c(=O)sc2/C=N/N=C(\[O-])c2ccccc2)cc1C,3.62% (inactive)
12,COC(=O)c1ccccc1-c1c2ccc(=N)cc-2oc2cc(N)ccc12,0.05% (inactive)
13,Cc1cc2nc(C3CCCN(C(=O)NCc4ccccc4)C3)[nH]c2cc1C (centres undefined),8.15% (inactive)
14,COc1ccc(C2=NN(C(=O)CSc3ncccn3)C(c3ccc(C)cc3)C2)cc1 (centres undefined),202% (active)
15,Cc1ccccc1NC(=O)c1nnn(-c2ccc3c(c2)OCCO3)c1N,0.09% (inactive)
16,CC(OC(=O)/C(C#N)=C/c1ccc(N(C)C)cc1)C(=O)N(C)Cc1ccccc1 (centres undefined),4.84% (inactive)
17,CN1CCc2c(sc3c2C(=O)NC(c2ccccn2)N3)C1 (centres undefined),0.36% (inactive)
18,CCOC(=O)Cc1csc(CC(N)=O)n1,2.47% (inactive)
19,N#C/C(=C/c1ccc(N2CCOCC2)o1)c1nc2ccccc2[nH]1,0.08% (inactive)
20,C=CCn1c(=O)/c(=C/c2cc(OC)c(OC)c(OC)c2)s/c1=C(/C#N)c1nc2ccccc2n1C,0.02% (inactive)
21,O=C(O)c1ncc(-c2ccccc2)cn1,43.6% (active)
22,COc1ccc(CN2CCC(C(=O)N3CCN(c4ccccc4F)CC3)CC2)cc1OC,0.36% (inactive)
23,CC(=O)Nc1ccc(Nc2c3c4c(cccc4n(C)c2=O)C(=O)c2ccccc2-3)cc1,5.51% (inactive)

row,Compound,fluorescence artifact activation
1,CCCN(CCC)C(=O)C1c2ccccc2Oc2ccccc21,3.9% (inactive)
2,N#C/C(=C/c1ccc(N2CCCCC2)o1)C(=O)Nc1ccc2ccccc2c1,52.8% (active)
3,O=C(Cc1ccccc1)Nc1cccc(-c2nc3ncccc3o2)c1,0.02% (inactive)
4,Clc1ccc(-c2cn3nc4c(nc3n2)CCCC4)cc1,0.71% (inactive)
5,COc1cc([N+](=O)[O-])ccc1N/C=C/C(=O)c1cccs1,0.6% (inactive)
6,O=C(Cn1c2[n+](c3ccc(C(F)(F)F)cc31)CCCCC2)Nc1ccccc1,0.33% (inactive)
7,O=C1NC(=S)S/C1=C/c1ccc(N2CCOCC2)o1,1.59% (inactive)
8,CC(O)c1cccc(N=Cc2ccc3ccccc3c2O)c1 (centres undefined),6.46% (inactive)
9,Cc1ccccc1NS(=O)(=O)c1ccc(OCC(=O)N2CCCCC2)cc1,-0.04% (inactive)
10,O=[N+]([O-])c1ccc(N2N=C(c3ccccc3)CC2c2ccccc2O)cc1 (centres undefined),47.5% (active)
11,O=C(c1cccc(F)c1)N1CCN(C(=O)c2cc(-c3ccc(Cl)cc3Cl)on2)CC1,0.33% (inactive)
12,Cc1c(N=C2N=C(NC(=O)Nc3ccc(Cl)cc3)c3ccccc32)c(=O)n(-c2ccccc2)n1C,20.3% (active)
13,CC(OC(=O)/C(C#N)=C/c1ccc(N(C)C)cc1)C(=O)N(C)c1ccccc1 (centres undefined),0.19% (inactive)
14,Cn1cnnc1Sc1nc2ccccc2nc1NS(=O)(=O)c1ccccc1,4.87% (inactive)
15,O=C(Nc1cccc(Cl)c1)c1cc(S(=O)(=O)NCCc2ccc(Cl)cc2)ccc1F,10.6% (inactive)
16,Cc1ccc(SCC(=O)OCC(=O)NCc2cccs2)cc1,2.52% (inactive)
17,CC(=O)NC(CCS(C)(=O)=O)C(=O)Nc1cc(C)on1 (centres undefined),0.57% (inactive)
18,Cc1ccc(C(=O)NNC(=O)CSc2nnc(-c3ccncc3)n2-c2ccc(C)cc2)cc1,0.09% (inactive)
19,Cc1ccc(C)c(N2CCN(C(=O)CN3C(=S)NC(C)(C)CC3C)CC2)c1 (centres undefined),8.59% (inactive)
20,CC(C)C12CN(C(=O)c3ccccc3[N+](=O)[O-])CC(C(C)C)(CN(C(=O)c3ccccc3[N+](=O)[O-])C1)C2=O,0.02% (inactive)
21,Cn1cc(/C=C2\SC(=S)N(NC(=O)c3cccc(Cl)c3)C2=O)c2ccccc21,17% (active)
22,CCN(CC)S(=O)(=O)c1ccc2c(c1)nc(CCC(=O)Nc1ccc3c(c1)OCO3)n2C,0.09% (inactive)
23,Cn1nc(-c2ccccc2)c(C(=O)Nc2ccc(C(F)(F)F)cc2)c1Cl,5.74% (inactive)

row,Compound,fluorescence artifact activation
1,CC(C)(CN1CCc2ccccc2C1)NS(=O)(=O)c1ccc(Cl)cc1,0.2% (inactive)
2,COc1ccc2ccccc2c1C(O)c1nccn1C (centres undefined),10.5% (inactive)
3,CC1(C)CC(CC(=O)Nc2nccs2)(c2ccccc2)CCO1 (centres undefined),239% (active)
4,O=C(O)CSc1nc2ccccc2nc1Cc1ccccc1F,163% (active)
5,CCOC(=O)c1c(C(C)(C)C)oc2ccc(OCC#N)cc12,0.48% (inactive)
6,Cn1c2c(c(=O)n(C)c1=O)C(C(F)(F)F)(C(F)(F)F)N=C(CCC1CCCCC1)N2,0.01% (inactive)
7,CC[n+]1ccc(/C=C/c2c[nH]c3ccccc23)cc1,59.8% (active)
8,CCCN1C(=O)/C(=C/C=C2\N(CC)c3ccccc3C2(C)C)SC1=S,0.48% (inactive)
9,O=c1c2ccccc2nc2n1CCCN2,2.97% (inactive)
10,Cc1ccc(-c2ccc(CO)o2)cc1N,28.2% (active)
11,CC(C)c1nnc(N2C(=O)C(O)=C(C(=O)c3cccs3)C2c2ccccc2)s1 (centres undefined),0.07% (inactive)
12,O=C(NCCCN1CCOCC1)C(=O)NCc1ccco1,0.11% (inactive)
13,CCNC(=O)COc1ccc(-c2ccccc2)cc1,0.09% (inactive)
14,Cc1ccccc1C1CC(=O)Oc2cc(O)ccc21 (centres undefined),0.19% (inactive)
15,CCN1C(=O)c2cccc3c(NC(=O)c4ccc5c(c4)OCCO5)ccc1c23,36.4% (active)
16,COc1ccc(CCNC(=O)c2ccccc2OCc2c(C)noc2C)cc1,-0.02% (inactive)
17,Cc1cccc(-n2c(C)cc(C=C3C(=O)c4ccccc4C3=O)c2C)c1,-0.01% (inactive)
18,Cc1ccc2c(C(=O)CN3CCC(C(N)=O)CC3)c(C)[nH]c2c1,9.54% (inactive)
19,CCCCOc1cccc(C2C(C(=O)c3cccs3)=C(O)C(=O)N2Cc2cccnc2)c1 (centres undefined),-0.01% (inactive)
20,CCOC(=O)c1c(NC(=O)COC(=O)Cc2ccccc2[N+](=O)[O-])sc(C(=O)N(C)C)c1C,-0.03% (inactive)
